# Many of the other results were omitted from the sample, so hits are more common in it than they were.
# INS promoter act – TRM-6 insulin promoter activation; activation, % at 2 µM; 130,000 tested, 0.81% active; TRM-6 cells (human fetal islet line), insulin promoter eGFP reporter, imaging; plate-scaled: unstimulated 0, stimulated control 100;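 active means activation at 2 µM above a set limit, confirmed on inspection of the cell images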;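 further: share of cells whose green reporter signal exceeds an intensity cutoff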
#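 test system = TRM-6 insulin promoter–eGFP reporter cells | benchmarks = stimulated versus unstimulated wells as plate controls | read-out basis = percent cells above green-intensity threshold, converted to percent activation versus plate controls | detection = fixed-cell fluorescence microscopy, eGFP plus Hoechst | incubation = tamoxifen pre-incubation 15 h overnight, then compound exposure 48 h at 37 °C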
# Active calls of the source: *.
SMILES,INS promoter act
CCCCC(C)C(OC(=O)CC(CC(=O)O)C(=O)O)C(CC(C)CC(O)CCCCC(O)CC(O)C(C)N)OC(=O)CC(CC(=O)O)C(=O)O (stereo not given),-9.1
COc1ccc(/C=C2/C(=O)NC(=O)N(c3ccc(C)c(C)c3)C2=O)cc1CN1C(=O)c2ccccc2C1=O,2.0
O=C(Cn1cc(C(=O)c2ccccc2F)c2ccccc21)NC1CC1,127.3
CC(C)NC(=O)c1ccc(N2CC3CC(C2)c2cccc(=O)n2C3)c([N+](=O)[O-])c1 (stereo not given),0.0
CC(=O)c1cn(CCCOc2ccccc2)c2ccccc12,0.0
Cn1c(O)c(C=NCCCNC2CCCCC2)c(=O)n(C)c1=O,-2.8
CC(C)CCCn1c(O)c(/C=C2/C=CC=N2)c(=O)[nH]c1=O,128.1
CSc1ncc(/C=C2/C(=O)NC(=O)N(c3ccc(Cl)cc3)C2=O)cn1,260.0*
Cc1noc(C)c1C(=O)N1CCC2(CC1)OCCO2,-7.9
Cn1nc(-c2ccc(OCC(=O)N3CCN(Cc4ccccc4)CC3)cc2)c2ccccc2c1=O,104.5
O=C(Cn1nc(-c2ccc(Cl)cc2)ccc1=O)N1CCC2(CC1)OCCO2,0.0
N#Cc1c(/N=C/c2ccc(O)cc2O)sc2c1C1CCN2CC1,-7.7
CC(=O)CC(=O)C1C(=O)N(C)C(=O)N(C)C1=O,-5.6
O=c1c2ccccc2nc(/C=C/c2ccc([N+](=O)[O-])o2)n1-c1ccc(O)cc1,525.0*
Cc1ccc2c(c1)C1CN(C)CCC1N2C(=O)/C(C#N)=C/c1ccc2c(c1)OCO2 (stereo not given),0.0
CC(C)(C)P(=O)(c1ccncc1)N1CCCC1 (stereo not given),0.0
C(#CCN1CCOCC1)COCC#Cc1ccccc1,79.0*
O=C1NC(=O)N(c2ccc(Br)cc2)C(=O)/C1=C/c1ccsc1,0.0
O=C(c1ccc2c(c1)ncn2-c1ccc(F)cc1F)N1CCC2(CC1)OCCO2,485.7*
COCCN1Cc2cc(=O)n3c([nH]c4ccccc43)c2C1=N,109.1
COc1ccc(O)c(C(C)(C)C)c1,-6.7
COc1ccc(-n2c(C)cc(C(=O)C[N+]34CCN(CC3)CC4)c2C)cc1,7.1
N#CCN1CCN(c2ccc(C(F)(F)F)cc2)CC1,8.3
Cc1ccsc1C(=O)C1CCCN(Cc2cccn2-c2ccccn2)C1 (stereo not given),0.0
O=c1cc(C(F)(F)F)c2cc3c4c(c2o1)CCCN4CCC3,164.4*
SMILES,INS promoter act
CC1CCN(C(=O)c2ccc(N3CC4CC(C3)c3cccc(=O)n3C4)c([N+](=O)[O-])c2)CC1 (stereo not given),-8.1
CSCCC(N=Cc1c(O)n(-c2ccc(Br)cc2)c(=O)[nH]c1=O)C(=O)OC(C)(C)C (stereo not given),2.9
C=CCn1c(O)c(C(CC)=NCCc2ccccc2)c(=O)[nH]c1=O,550.0*
Cc1cc(C(=O)N2CCC3(CC2)OCCO3)cs1,-3.7
CC(=O)OC1N=C(c2ccccc2)c2ccccc2NC1=O (stereo not given),-7.1
CC1NCCC2(O)CCCCC12 (stereo not given),186.7
COc1ccc(C2(C#N)CCN(C)CC2)cc1,0.0
CCCCn1c(O)c(C(CC)=NCc2ccc(F)cc2)c(=O)[nH]c1=O,-83.3
O=C(CCCOc1ccc(Cl)cc1Cl)N1CCC2(CC1)OCCO2,170.8
Cc1ccc(-c2ccc(=O)n(CCC(=O)N3CCC4(CC3)OCCO4)n2)cc1,0.0
CCN1CC2([N+](=O)[O-])CC=C(Cl)C([N+](=O)[O-])(C1)C2 (stereo not given),0.0
O=C1CCN(C(=O)C(Cl)Cl)N1,-7.3
COc1ccc(C(=O)C(C)(C)NO)cc1,468.8*
COc1ccc(C(=O)C(Cc2ccccc2)N(C)C)cc1 (stereo not given),3.7
O=C(CNC1CCCCC1)N1CCC2(CC1)OCCO2,658.3*
CCOc1ccc(-n2c(-c3ccoc3)nc3ccccc3c2=O)cc1,4.3
Cc1c2ccncc2c(C)c2c1[nH]c1ccccc12,354.5*
CCc1c(C(=O)NN2C(=O)C3C4CCC(O4)C3C2=O)csc1C (stereo not given),8.3
C=CCn1c(O)c(C(C)=NCCc2ccccc2)c(=O)[nH]c1=O,0.0
Cc1cc(Cl)ccc1OCCCC(=O)NCc1cccs1,8.1
